Test [1] deals with Enterococcus faecalis. Kind of test: Antibacterial activity against Streptococcus faecalis NCTC 775 strain. It counts as functional.
For test [2], the system named is Mycolicibacterium fortuitum. Put plainly: Antibacterial activity against Mycobacterium fortuitum NCTC 10394 strain. It counts as functional.
Test [3] concerns Aspergillus nidulans. Kind of test: Antifungal activity against Aspergillus nidulans CABI 0160037 strain. In kind it is functional.
Test [4] relates to Candida albicans. Kind of test: Antifungal activity against Candida albicans NCPF 3179 strain. It counts as functional. Particulars: Candida albicans; read-out: MIC.
The subject of test [5] is Aspergillus niger. Put plainly: Antifungal activity against Aspergillus niger IMI17454 strain. It counts as functional. Particulars: Aspergillus niger; read-out: MIC.
The subject of test [6] is Klebsiella aerogenes. Put plainly: Antibacterial activity against Klebsiella aerogenes WRL CN 345 strain. It counts as functional, WRL CN 375. Particulars: Klebsiella aerogenes, WRL CN 375; read-out: MIC.
The test system of test [7] is Staphylococcus aureus. Kind of test: Antibacterial activity against methicillin-resistant Staphylococcus aureus (MRSA) PHLS M1 strain. In kind it is functional. Summed up: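 Read-out is the minimum inhibitory concentration, reported in µM. Amoxycillin is tested alongside as the reference antibiotic.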
Test [8] can be described thus: Antibacterial activity against Enterobacter cloacae NCTC 10005 strain. It counts as functional.
Test [9] concerns Proteus vulgaris. Kind of test: Antibacterial activity against Proteus vulgaris NCTC 4175 strain. It counts as functional.
The test system of test [10] is Staphylococcus aureus. Kind of test: Antibacterial activity against Staphylococcus aureus NCTC 6571 strain. In kind it is functional.
Test [11] relates to Escherichia coli. Put plainly: Antibacterial activity against Escherichia coli NCTC 9001 strain. It counts as functional, organism-based.
The nature of test [12]: Antifungal activity against Candida albicans NCPF 3179 strain; na = not active. It counts as functional.
Test [13] concerns Staphylococcus aureus. Put plainly: Antibacterial activity against Staphylococcus aureus NCTC 6571 strain; na = not active. In kind it is functional, organism-based.
Test [14] deals with Enterobacter cloacae. Put plainly: Antibacterial activity against Enterobacter cloacae NCTC 10005 strain. In kind it is functional, organism-based.
Test [15] deals with Enterococcus faecalis. Kind of test: Antibacterial activity against Streptococcus faecalis NCTC 775 strain; na = not active. It counts as functional, organism-based.
Test [16] concerns Staphylococcus aureus. Kind of test: Antibacterial activity against MRSA PHLS M1 strain; na = not active. It counts as functional, organism-based.
In test [17] the test system is Aspergillus niger. Kind of test: Antifungal activity against Aspergillus niger IMI17454 strain; na = not active. It counts as functional.
Test [18] in a line: Antibacterial activity against Proteus vulgaris NCTC 4175 strain; na = not active. In kind it is functional.
The subject of test [19] is Klebsiella aerogenes. Kind of test: Antibacterial activity against Klebsiella aerogenes WRL CN 345 strain; na = not active. In kind it is functional, organism-based.

≈ marks a conversion by molar mass, not a printed value. Calls of active or inactive are those of the source.

Usually MIC stands for the smallest concentration in the dilution series that meets the test's criterion for growth inhibition. Consider `CC(C)c1sc(NC(=O)c2cc(NC(=O)c3cc(NC=O)cn3C)cn2C)nc1C(=O)NCCCN(C)C`, for which the MIC was found to be 9.5 µM (≈ 5.16 µg/mL) in test [1]; 19 µM (≈ 10.3 µg/mL) in test [2]; 76.1 µM (≈ 41.3 µg/mL) in test [3]; 76.1 µM (≈ 41.3 µg/mL) in test [4]; 76.1 µM (≈ 41.3 µg/mL) in test [5]; 76.2 µM (≈ 41.4 µg/mL) in test [6]. For the same compound, the MIC in test [7] came to 38.1 µM (≈ 20.7 µg/mL); in test [8], 76.2 µM (≈ 41.4 µg/mL); in [9], 9.5 µM (≈ 5.16 µg/mL); in test [10], 4.7 µM (≈ 2.55 µg/mL). Also, the MIC entry in test [11] is “inactive”.

On to `CCn1cc(NC(=O)c2cc(NC(=O)c3cc(NC=O)cn3C)cn2C)nc1C(=O)NCCCN(C)C`, for which the MIC result in test [12], in [13], in test [14], in test [15], in test [16] and in test [17] was “inactive” in each case. Besides, in test [11], the MIC entry is “inactive”. In addition, the MIC in [2] was 160 µM (≈ 81.9 µg/mL); in test [3], 160 µM (≈ 81.9 µg/mL); in test [6], 40 µM (≈ 20.5 µg/mL); in test [9], 160 µM (≈ 81.9 µg/mL).

Regarding `CC(C)n1cc(NC(=O)c2cc(NCc3ccccc3)cn2C)cc1C(=O)Nc1cc(C(=O)NCCCN(C)C)n(C)c1`, the MIC worked out at 147 µM (≈ 86.3 µg/mL) in test [1]; 73.5 µM (≈ 43.1 µg/mL) in test [2]; 73.5 µM (≈ 43.1 µg/mL) in test [3]; 147 µM (≈ 86.3 µg/mL) in test [4]; 147 µM (≈ 86.3 µg/mL) in [5]; 147 µM (≈ 86.3 µg/mL) in test [6]. The MIC in [10] amounted to 147 µM (≈ 86.3 µg/mL). Moreover, the MIC entry in [14], in [16], in test [18] and in test [11] was “inactive” each time.

Regarding `CN(C)CCCNC(=O)c1cc(NC(=O)c2cc(NC(=O)c3cc(NC(=O)/C=C/c4ccccc4)cn3C)cn2C)cn1C`, the MIC in [1] was determined as 8.8 µM (≈ 5.27 µg/mL); in test [2], 140 µM (≈ 83.8 µg/mL); in [3], 70.2 µM (≈ 42 µg/mL); in test [4], 35.1 µM (≈ 21 µg/mL); in test [5], 140 µM (≈ 83.8 µg/mL); in test [6] it was 70.2 µM (≈ 42 µg/mL). In addition, the MIC stood at 140 µM (≈ 83.8 µg/mL) in test [7], 70.2 µM (≈ 42 µg/mL) in test [8], 70 µM (≈ 41.9 µg/mL) in test [9] and 8.8 µM (≈ 5.27 µg/mL) in test [10]. Moreover, the MIC result in test [11] was “inactive”.

As to `CC(C)n1cc(NC(=O)c2cc(NC(=O)c3cc(NC=O)cn3C(C)C)cn2C(C)C)cc1C(=O)NCCCN(C)C`, the MIC in [1] worked out at 72 µM (≈ 41.8 µg/mL); in [2], 72 µM (≈ 41.8 µg/mL); in test [3], 72 µM (≈ 41.8 µg/mL); in test [4], 144 µM (≈ 83.6 µg/mL); in test [5], 72 µM (≈ 41.8 µg/mL); in test [6], 36 µM (≈ 20.9 µg/mL). In addition, the MIC in test [7] is 144 µM (≈ 83.6 µg/mL); in [8] it was 36 µM (≈ 20.9 µg/mL); in [9], 144 µM (≈ 83.6 µg/mL); in [10], 144 µM (≈ 83.6 µg/mL). Also, in test [11], the MIC result was “inactive”.

Consider `CC(=O)Nc1cc(C(=O)Nc2cc(C(=O)Nc3cc(C(=O)NCCCN(C)C)n(C)c3)n(C)c2)n(C)c1`, for which the MIC in test [1] stood at 160 µM (≈ 81.7 µg/mL); in [2] it was 160 µM (≈ 81.7 µg/mL); in test [3], 160 µM (≈ 81.7 µg/mL); in test [4], 160 µM (≈ 81.7 µg/mL); in [5] it was 160 µM (≈ 81.7 µg/mL); in [6] it was 80 µM (≈ 40.8 µg/mL). Moreover, the MIC came out at 40 µM (≈ 20.4 µg/mL) in test [7], 160 µM (≈ 81.7 µg/mL) in test [8] and 160 µM (≈ 81.7 µg/mL) in test [9]. The MIC entry in test [13] and in test [11] was “inactive” in each case.

Take `CC(C)c1sc(NC(=O)c2cc(NC=O)cn2C)nc1C(=O)Nc1cc(C(=O)NCCCN(C)C)n(C)c1`: the MIC turned out to be 9.5 µM (≈ 5.16 µg/mL) in test [1]; 19 µM (≈ 10.3 µg/mL) in [2]; 9.5 µM (≈ 5.16 µg/mL) in test [3]; 38.1 µM (≈ 20.7 µg/mL) in [4]; 38.1 µM (≈ 20.7 µg/mL) in test [5]; 38.1 µM (≈ 20.7 µg/mL) in test [6]. In addition, the MIC in test [7] was determined as 19.1 µM (≈ 10.4 µg/mL); in [8], 9.5 µM (≈ 5.16 µg/mL); in [10], 4.8 µM (≈ 2.6 µg/mL). Also, the MIC entry in test [18] and in test [11] was “inactive” each time.

For the compound `CN(C)CCCNC(=O)c1cc(NC(=O)c2cc(NC(=O)c3cc(NC=O)cn3C)cn2CC2CC2)cn1C`, the MIC worked out at 76.9 µM (≈ 41.3 µg/mL) in test [1]; 38.4 µM (≈ 20.6 µg/mL) in [2]; 153 µM (≈ 82.1 µg/mL) in [3]; 76.9 µM (≈ 41.3 µg/mL) in [4]; 38.4 µM (≈ 20.6 µg/mL) in test [6]; 76.9 µM (≈ 41.3 µg/mL) in [7]. In addition, the values for the MIC in [8] and in [10] were 76.9 µM (≈ 41.3 µg/mL) and 153 µM (≈ 82.1 µg/mL), respectively. Further, the MIC result in [18], in test [17] and in test [11] was “inactive” each time.

Consider `CC(C)CCn1cc(NC(=O)c2cc(NC(=O)c3cc([N+](=O)[O-])cn3C)cn2C)cc1C(=O)Nc1cc(C(=O)NCCCN(C)C)n(C)c1`, for which the MIC in test [1] is 15.8 µM (≈ 10.7 µg/mL); in [2], 15.8 µM (≈ 10.7 µg/mL); in test [3], 25.8 µM (≈ 17.5 µg/mL); in test [4], 15.8 µM (≈ 10.7 µg/mL); in test [5], 15.8 µM (≈ 10.7 µg/mL); in test [6] it was 15.8 µM (≈ 10.7 µg/mL). Also, the minimum inhibitory concentration (MIC) in [7] came out at 126 µM (≈ 85.3 µg/mL); in test [9] it was 126 µM (≈ 85.3 µg/mL); in [10] it was 31.6 µM (≈ 21.4 µg/mL). The MIC entry in test [14] and in test [11] was “inactive” throughout.

With `COc1cccc(C(=O)Nc2cc(C(=O)Nc3cc(C(=O)Nc4cc(C(=O)NCCCN(C)C)n(C)c4)n(CCC(C)C)c3)n(C)c2)c1`, the MIC worked out at 16.2 µM (≈ 10.7 µg/mL) in test [1], 32.4 µM (≈ 21.3 µg/mL) in [2], 2 µM (≈ 1.32 µg/mL) in test [7] and 16.2 µM (≈ 10.7 µg/mL) in test [10]. The MIC result in [12], in test [14], in test [19], in test [18], in test [17] and in test [11] was “inactive” throughout.

Values taken from ChEMBL document CHEMBL1137088, “Distamycin analogues with enhanced lipophilicity: synthesis and antimicrobial activity” (2004).
